Reference: ChEMBL document CHEMBL4024770, “Augmentation of Anticancer Drug Efficacy in Murine Hepatocellular Carcinoma Cells by a Peripherally Acting Competitive N-Methyl-d-aspartate (NMDA) Receptor Antagonist” (J Med Chem, 2017)
Active and inactive are the calls of the source. The rule behind the calls is not given here.

Experiments:
[1] = target: Glutamate NMDA receptor; Grin1/Grin2a (Rattus norvegicus, UniProt P35439+Q00959); assay: Antagonist activity at recombinant rat GluN1a/GluN2A expressed in Xenopus laevis oocytes assessed as inhibition of glycine/glutamate-mediated current responses by two-electrode voltage clamp method; format: cell-based
How it was run: (§1)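 Xenopus oocytes were injected with rat GluN1 and GluN2A–D cRNA (1:2) and recorded 2–6 days later by TEVC at room temperature, −40 mV, in Ba2+-containing recording solution, pH 7.4. Currents were evoked by 100 μM glycine plus glutamate at 2–3× EC50: 10 μM for GluN2A, 3 μM for GluN2B and GluN2C, 1 μM for GluN2D. IC50 from Hill fits per oocyte; Ki estimated.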

[2] = target: Glutamate NMDA receptor; Grin1/Grin2b (Rattus norvegicus, UniProt P35439+Q00960); assay: Antagonist activity at recombinant rat GluN1a/GluN2B expressed in Xenopus laevis oocytes assessed as inhibition of glycine/glutamate-mediated current responses by two-electrode voltage clamp method; format: cell-based; how it was run: as §1
[3] = target: Glutamate NMDA receptor; Grin1/Grin2c (Rattus norvegicus, UniProt P35439+Q00961); assay: Antagonist activity at recombinant rat GluN1a/GluN2C expressed in Xenopus laevis oocytes assessed as inhibition of glycine/glutamate-mediated current responses by two-electrode voltage clamp method; format: cell-based; how it was run: as §1
[4] = target: Ionotropic glutamate receptor NMDA 1/2D (Rattus norvegicus, UniProt P35439+Q62645); assay: Antagonist activity at recombinant rat GluN1a/GluN2D expressed in Xenopus laevis oocytes assessed as inhibition of glycine/glutamate-mediated current responses by two-electrode voltage clamp method; format: cell-based; how it was run: as §1
Mus musculus [5] = species on record: Mus musculus; assay: Antagonist activity at NMDA receptor in Nras driven p53 deficient mouse HCC cell membranes assessed as LPS-stimulated PGE2 levels at 10 uM after 24 hrs by LC-MS/MS method (reference value: 162 +/- 7%); set-up: scale not given: the % may be the effect or the level left
How it was run: (§2)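 Mouse Nras-driven p53−/− HCC cells in DMEM with 2 mM L-glutamine, 10% heat-inactivated FBS and penicillin/streptomycin. Cells incubated 24 h with or without antagonist, either without LPS or with 2.5 μg/mL LPS in the growth medium. Cells washed three times with ice-cold HBSS and lysed in acetonitrile on ice. PGE₂ in lysates measured by LC-MS/MS (LLOQ 1 nM) and expressed as % of control; n=3.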

Mus musculus [6] = species on record: Mus musculus; assay: Antagonist activity at NMDA receptor in Nras driven p53 deficient mouse HCC cell membranes assessed as inhibition of NMDA-induced intracellular Ca2+ transients at 20 uM […] by fluo-4AM dye-based fluorescence assay
How it was run: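 Intact murine HCC cells loaded with 5 μM Fluo-4-AM for 45 min, then washed out for 20 min in BSS (mM: 2.5 KCl, 152 NaCl, 10 glucose, 2 CaCl₂, 10 HEPES, pH 7.4). 150 μM NMDA applied for 15 s by fast perfusion, alone or together with antagonist. Fluorescence imaged with 495 nm excitation on a CCD camera. Read-out is the percentage of cells showing induced Ca²⁺ transients; n=5.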

Mus musculus [7] = species on record: Mus musculus; assay: Antagonist activity at NMDA receptor in Nras driven p53 deficient mouse HCC cell membranes assessed as PGE2 levels at 10 uM after 24 hrs by LC-MS/MS method relative to control; set-up: scale not given: the % may be the effect or the level left; how it was run: as §2
Mus musculus [8] = species on record: Mus musculus; assay: Antagonist activity at NMDA receptor in Nras driven p53 deficient mouse HCC cell membranes assessed as potentiation of 1 uM sorafenib-mediated antiproliferative activity by measuring cell viability at 100 uM after 72 hrs by resazurin assay (reference value: […] +/- […]%)
Mus musculus [9] = species on record: Mus musculus; assay: Antagonist activity at NMDA receptor in Nras driven p53 deficient mouse HCC cell membranes assessed as potentiation of 2.5 uM sorafenib-mediated antiproliferative activity by measuring cell viability at 100 uM after 72 hrs by resazurin assay (reference value: […] +/- […]%)
Mus musculus [10] = species on record: Mus musculus; assay: Antagonist activity at NMDA receptor in Nras driven p53 deficient mouse HCC cell membranes assessed as potentiation of 5 uM sorafenib-mediated antiproliferative activity by measuring cell viability at 100 uM after 72 hrs by resazurin assay (reference value: […] +/- […]%)
Mus musculus [11] = species on record: Mus musculus; assay: Antagonist activity at NMDA receptor in Nras driven p53 deficient mouse HCC cell membranes assessed as potentiation of 10 uM sorafenib-mediated antiproliferative activity by measuring cell viability at 100 uM after 72 hrs by resazurin assay (reference value: […] +/- […]%)
[12] = Antiproliferative activity against Nras driven p53 deficient mouse HCC cells assessed as cell viability at 100 uM after 72 hrs by resazurin assay relative to control; format: functional; settings: read-out: Activity
[13] = target: Glutamate receptor ionotropic, kainate 3 (Rattus norvegicus, UniProt P42264); assay: Displacement of [3H]-KA from recombinant homomeric rat GluK3a receptor expressed in baculovirus infected Sf9 insect cell membranes by scintillation counting method
[14] = Displacement of [3H]-AMPA from AMPA receptor in Sprague-Dawley rat brain synaptosomes after 30 mins by scintillation counting method; format: subcellular
[15] = Displacement of [3H]-KA from KA receptor in Sprague-Dawley rat brain synaptosomes after 60 mins by scintillation counting method; format: subcellular
[16] = target: Glutamate receptor ionotropic, kainate 1 (Rattus norvegicus, UniProt P22756); assay: Displacement of [3H]-SYM2081 from recombinant homomeric rat GluK1 (Q)1b receptor expressed in baculovirus infected Sf9 insect cell membranes by scintillation counting method
[17] = target: Glutamate receptor ionotropic, kainate 2 (Rattus norvegicus, UniProt P42260); assay: Displacement of [3H]-KA from recombinant homomeric rat GluK2 (V,C,R)a receptor expressed in baculovirus infected Sf9 insect cell membranes by scintillation counting method
[18] = Displacement of [3H]-CGP-39653 from NMDA receptor in Sprague-Dawley rat brain synaptosomes after 60 mins by scintillation counting method; format: subcellular

Glutamate receptor ionotropic, kainate 1, sequence (P22756 whole entry): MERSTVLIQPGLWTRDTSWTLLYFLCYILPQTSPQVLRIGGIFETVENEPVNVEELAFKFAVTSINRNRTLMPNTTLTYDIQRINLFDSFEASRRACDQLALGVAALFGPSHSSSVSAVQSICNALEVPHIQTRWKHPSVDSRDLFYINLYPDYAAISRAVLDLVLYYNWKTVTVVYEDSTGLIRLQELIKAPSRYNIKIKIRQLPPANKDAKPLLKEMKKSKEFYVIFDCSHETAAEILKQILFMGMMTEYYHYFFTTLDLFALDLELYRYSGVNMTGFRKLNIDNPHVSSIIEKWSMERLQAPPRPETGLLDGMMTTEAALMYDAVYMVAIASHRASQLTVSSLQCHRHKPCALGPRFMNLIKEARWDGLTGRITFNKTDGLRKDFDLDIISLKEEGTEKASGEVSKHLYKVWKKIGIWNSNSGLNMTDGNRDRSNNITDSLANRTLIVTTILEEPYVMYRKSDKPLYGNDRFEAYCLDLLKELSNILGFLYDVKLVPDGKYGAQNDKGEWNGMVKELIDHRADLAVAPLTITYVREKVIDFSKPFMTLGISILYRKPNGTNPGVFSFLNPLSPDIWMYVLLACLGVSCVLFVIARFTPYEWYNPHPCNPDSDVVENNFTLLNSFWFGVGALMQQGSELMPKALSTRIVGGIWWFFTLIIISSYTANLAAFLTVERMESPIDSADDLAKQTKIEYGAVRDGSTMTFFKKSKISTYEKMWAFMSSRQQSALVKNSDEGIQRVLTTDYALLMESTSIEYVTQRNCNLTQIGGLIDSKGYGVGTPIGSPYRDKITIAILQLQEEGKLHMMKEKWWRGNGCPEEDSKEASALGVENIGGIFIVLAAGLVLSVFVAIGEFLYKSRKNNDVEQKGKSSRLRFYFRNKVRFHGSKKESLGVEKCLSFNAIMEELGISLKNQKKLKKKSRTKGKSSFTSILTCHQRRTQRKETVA
Glutamate receptor ionotropic, kainate 3, sequence (P42264 whole entry): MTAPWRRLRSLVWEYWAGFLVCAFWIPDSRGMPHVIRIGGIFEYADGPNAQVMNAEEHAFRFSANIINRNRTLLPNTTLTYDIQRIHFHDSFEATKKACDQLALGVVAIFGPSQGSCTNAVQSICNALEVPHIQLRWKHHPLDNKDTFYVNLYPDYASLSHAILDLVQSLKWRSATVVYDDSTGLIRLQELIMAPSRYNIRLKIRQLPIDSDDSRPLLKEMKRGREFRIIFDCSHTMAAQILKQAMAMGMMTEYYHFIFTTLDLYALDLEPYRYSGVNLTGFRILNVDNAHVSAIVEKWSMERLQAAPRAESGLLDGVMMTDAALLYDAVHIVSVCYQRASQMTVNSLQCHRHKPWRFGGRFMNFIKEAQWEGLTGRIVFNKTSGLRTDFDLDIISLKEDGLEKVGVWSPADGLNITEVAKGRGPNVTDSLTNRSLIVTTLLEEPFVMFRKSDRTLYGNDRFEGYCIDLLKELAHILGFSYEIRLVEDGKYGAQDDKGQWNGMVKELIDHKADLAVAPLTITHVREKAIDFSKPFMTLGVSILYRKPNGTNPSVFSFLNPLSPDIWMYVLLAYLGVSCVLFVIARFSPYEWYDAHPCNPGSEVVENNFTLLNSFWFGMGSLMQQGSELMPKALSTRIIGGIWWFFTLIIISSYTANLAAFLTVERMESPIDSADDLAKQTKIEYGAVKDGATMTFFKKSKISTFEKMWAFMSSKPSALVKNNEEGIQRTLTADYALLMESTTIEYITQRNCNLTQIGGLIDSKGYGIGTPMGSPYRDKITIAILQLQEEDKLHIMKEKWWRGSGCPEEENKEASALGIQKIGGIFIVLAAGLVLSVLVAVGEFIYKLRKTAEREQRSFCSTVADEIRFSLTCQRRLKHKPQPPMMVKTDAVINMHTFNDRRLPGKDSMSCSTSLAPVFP
Glutamate receptor ionotropic, kainate 2, sequence (P42260 whole entry): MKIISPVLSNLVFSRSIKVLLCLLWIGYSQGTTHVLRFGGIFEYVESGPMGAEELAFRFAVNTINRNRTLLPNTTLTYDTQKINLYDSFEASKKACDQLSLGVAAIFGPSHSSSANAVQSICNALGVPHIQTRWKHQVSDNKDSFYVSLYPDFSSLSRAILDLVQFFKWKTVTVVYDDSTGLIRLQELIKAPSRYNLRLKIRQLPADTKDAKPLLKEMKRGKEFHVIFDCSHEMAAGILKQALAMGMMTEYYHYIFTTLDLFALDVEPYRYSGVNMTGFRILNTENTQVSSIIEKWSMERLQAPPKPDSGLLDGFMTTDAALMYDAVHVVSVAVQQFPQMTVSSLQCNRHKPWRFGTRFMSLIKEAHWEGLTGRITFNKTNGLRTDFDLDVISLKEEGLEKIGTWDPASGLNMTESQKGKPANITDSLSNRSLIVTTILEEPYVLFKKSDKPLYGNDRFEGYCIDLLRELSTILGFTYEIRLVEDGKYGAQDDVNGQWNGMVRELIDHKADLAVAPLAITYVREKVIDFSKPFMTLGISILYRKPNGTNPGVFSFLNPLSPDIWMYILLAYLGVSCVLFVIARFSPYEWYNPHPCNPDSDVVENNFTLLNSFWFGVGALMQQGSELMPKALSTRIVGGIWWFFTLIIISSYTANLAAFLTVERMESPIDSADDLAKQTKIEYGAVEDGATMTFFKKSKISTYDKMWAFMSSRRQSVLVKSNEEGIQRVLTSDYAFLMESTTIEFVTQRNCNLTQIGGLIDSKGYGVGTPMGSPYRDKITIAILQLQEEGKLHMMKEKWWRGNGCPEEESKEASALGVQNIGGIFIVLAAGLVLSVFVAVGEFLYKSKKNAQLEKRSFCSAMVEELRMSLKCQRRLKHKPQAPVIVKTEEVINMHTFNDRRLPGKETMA
Glutamate NMDA receptor; Grin1/Grin2a, sequence (Q00959 whole entry, other chains not shown): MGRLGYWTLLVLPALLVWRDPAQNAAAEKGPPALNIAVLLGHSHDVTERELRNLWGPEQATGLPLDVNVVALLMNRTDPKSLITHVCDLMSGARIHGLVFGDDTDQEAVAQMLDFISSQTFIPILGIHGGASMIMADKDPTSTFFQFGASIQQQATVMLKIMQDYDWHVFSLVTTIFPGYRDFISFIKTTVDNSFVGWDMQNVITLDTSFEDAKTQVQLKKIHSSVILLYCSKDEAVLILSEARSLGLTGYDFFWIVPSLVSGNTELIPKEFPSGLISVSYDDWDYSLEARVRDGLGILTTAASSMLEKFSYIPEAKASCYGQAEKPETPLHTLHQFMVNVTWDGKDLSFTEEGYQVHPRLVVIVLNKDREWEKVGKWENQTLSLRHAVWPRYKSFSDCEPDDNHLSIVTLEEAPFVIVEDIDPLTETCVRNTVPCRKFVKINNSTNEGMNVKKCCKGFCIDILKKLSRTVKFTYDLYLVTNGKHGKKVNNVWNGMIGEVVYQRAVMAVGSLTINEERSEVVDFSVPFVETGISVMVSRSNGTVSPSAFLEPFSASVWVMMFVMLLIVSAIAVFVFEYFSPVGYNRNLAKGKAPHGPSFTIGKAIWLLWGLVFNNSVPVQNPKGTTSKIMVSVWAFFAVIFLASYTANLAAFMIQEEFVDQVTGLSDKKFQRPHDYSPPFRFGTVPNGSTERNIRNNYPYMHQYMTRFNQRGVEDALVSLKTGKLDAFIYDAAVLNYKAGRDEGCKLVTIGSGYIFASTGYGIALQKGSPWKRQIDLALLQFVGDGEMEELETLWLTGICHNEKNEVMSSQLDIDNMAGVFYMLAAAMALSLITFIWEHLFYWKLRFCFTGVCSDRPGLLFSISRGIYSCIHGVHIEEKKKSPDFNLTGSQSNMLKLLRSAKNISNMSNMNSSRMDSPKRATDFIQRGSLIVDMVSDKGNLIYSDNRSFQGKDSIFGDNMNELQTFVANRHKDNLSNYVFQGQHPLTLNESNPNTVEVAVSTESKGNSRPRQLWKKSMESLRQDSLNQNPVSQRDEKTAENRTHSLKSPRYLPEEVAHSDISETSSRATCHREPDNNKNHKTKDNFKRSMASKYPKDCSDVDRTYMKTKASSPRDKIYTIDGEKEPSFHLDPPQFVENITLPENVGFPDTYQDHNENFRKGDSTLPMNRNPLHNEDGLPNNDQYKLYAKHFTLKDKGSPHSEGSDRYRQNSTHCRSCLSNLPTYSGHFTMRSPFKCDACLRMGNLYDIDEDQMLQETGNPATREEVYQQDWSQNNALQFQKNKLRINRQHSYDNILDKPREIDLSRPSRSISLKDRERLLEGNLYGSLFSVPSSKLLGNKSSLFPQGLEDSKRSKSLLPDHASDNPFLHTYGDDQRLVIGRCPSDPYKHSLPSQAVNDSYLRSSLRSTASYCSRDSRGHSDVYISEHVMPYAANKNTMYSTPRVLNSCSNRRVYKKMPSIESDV

| SMILES | Ki [13] | IC50 [14] | IC50 [15] | Ki [16] | Ki [17] | Ki [18] | further results |
| --- | --- | --- | --- | --- | --- | --- | --- |
| N[C@H](CCCP(=O)(O)O)C(=O)O |  |  |  |  |  |  | Ki [1]: 390 nM; Ki [2]: 2800 nM; Ki [3]: 5.9 µM; Ki [4]: 21 µM; Activity (Mus musculus [5]): 110%; inhibition (Mus musculus [6]): Active; Activity (Mus musculus [7]): 58%; Activity (Mus musculus [8]): 70%; Activity (Mus musculus [9]): 63%; Activity (Mus musculus [10]): 44%; Activity (Mus musculus [11]): 16%; viability at 100 µM [12]: 79% |
| Cc1ccc([C@H]2CCN[C@@H]2C(=O)O)cc1C(=O)O | > 100 µM | > 100 µM | > 100 µM | > 100 µM | > 100 µM |  |  |
| O=C(O)[C@H]1NCC[C@@H]1c1ccc(O)c(O)c1 |  | > 100 µM | > 100 µM |  |  | 35 µM | pKi [18]: 4.46 |
| Cl.O=C(O)c1cc([C@H]2CCN[C@@H]2C(=O)O)ccc1F | 11 µM | > 100 µM | 59 µM | 12 µM | > 100 µM | 4.6 µM | pIC50 [15]: 4.23; pKi [18]: 5.34 |
| O=C(O)c1cc([C@H]2CCN[C@@H]2C(=O)O)ccc1Br | > 100 µM | > 100 µM | > 100 µM | > 100 µM | > 100 µM |  |  |

More lines, main results first:

| Ki [13] | IC50 [14] | IC50 [15] | Ki [16] | Ki [17] | Ki [18] | SMILES | further results |
| --- | --- | --- | --- | --- | --- | --- | --- |
| > 100 µM | > 100 µM | > 100 µM | > 1000 µM | > 1000 µM | > 100 µM | O=C(O)[C@H]1NCC[C@@H]1c1cccc(B(O)O)c1 |  |
| > 100 µM | > 100 µM | > 100 µM | > 100 µM | > 100 µM | > 100 µM | O=C(O)[C@H]1NCC[C@@H]1c1cccc(C(F)(F)F)c1 |  |
| > 1000 µM | > 100 µM | > 100 µM | > 1000 µM | > 1000 µM | > 100 µM | N#Cc1cccc([C@H]2CCN[C@@H]2C(=O)O)c1 |  |
| > 100 µM | > 100 µM | > 100 µM | > 100 µM | > 100 µM | > 100 µM | NC(=O)c1cccc([C@H]2CCN[C@@H]2C(=O)O)c1 |  |
|  | > 100 µM | > 100 µM |  |  | > 100 µM | Nc1cccc([C@H]2CCN[C@@H]2C(=O)O)c1 |  |
| > 100 µM | > 100 µM | > 100 µM | > 100 µM | > 100 µM | > 100 µM | O=C(O)[C@H]1NCC[C@@H]1c1cccc(Cl)c1 |  |
